Assay results pooled from the literature.
Target: Serine/threonine-protein kinase TAO1 (TAOK1, Homo sapiens, UniProt Q7L7X3)
Sequence (Q7L7X3 1-1001, as in one of the studies): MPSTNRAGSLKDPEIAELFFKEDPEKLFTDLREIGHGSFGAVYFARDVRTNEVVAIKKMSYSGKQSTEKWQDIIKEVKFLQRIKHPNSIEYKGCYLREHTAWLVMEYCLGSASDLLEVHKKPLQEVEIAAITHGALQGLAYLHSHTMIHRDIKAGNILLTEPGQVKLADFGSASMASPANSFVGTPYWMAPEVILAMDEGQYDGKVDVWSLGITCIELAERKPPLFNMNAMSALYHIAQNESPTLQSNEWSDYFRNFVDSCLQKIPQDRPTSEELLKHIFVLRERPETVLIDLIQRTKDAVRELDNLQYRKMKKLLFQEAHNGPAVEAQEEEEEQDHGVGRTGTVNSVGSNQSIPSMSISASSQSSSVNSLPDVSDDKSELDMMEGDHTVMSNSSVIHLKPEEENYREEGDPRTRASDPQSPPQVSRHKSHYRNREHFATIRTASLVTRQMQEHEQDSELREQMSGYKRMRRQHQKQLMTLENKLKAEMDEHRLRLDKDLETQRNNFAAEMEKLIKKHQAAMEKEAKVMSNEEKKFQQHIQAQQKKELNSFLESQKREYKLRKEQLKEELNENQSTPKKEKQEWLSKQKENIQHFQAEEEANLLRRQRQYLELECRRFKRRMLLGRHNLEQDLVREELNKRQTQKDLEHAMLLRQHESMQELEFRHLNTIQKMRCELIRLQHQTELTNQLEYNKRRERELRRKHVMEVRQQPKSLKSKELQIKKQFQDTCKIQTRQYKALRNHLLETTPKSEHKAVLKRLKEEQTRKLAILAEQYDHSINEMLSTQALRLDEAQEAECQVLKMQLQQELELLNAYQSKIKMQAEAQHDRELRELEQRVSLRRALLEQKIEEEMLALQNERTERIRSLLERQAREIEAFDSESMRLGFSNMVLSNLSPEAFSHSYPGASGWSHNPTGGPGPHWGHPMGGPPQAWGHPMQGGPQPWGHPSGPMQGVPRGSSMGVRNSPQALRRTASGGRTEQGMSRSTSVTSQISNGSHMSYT

| Structure (SMILES) | assay | setting | endpoint | value |
| --- | --- | --- | --- | --- |
| Nc1ncnc2occ(-c3ccc(NC(=O)Nc4cc(C(F)(F)F)ccc4F)cc3)c12 | cell-free assay, inhibitor | 20 µM | remaining signal | 0.3% |
| Cc1cnc(NC2CCOCC2)nc1-n1cnc(C(=O)NC(CN)c2cc(F)cc(Cl)c2)c1 (stereo not drawn) | enzyme activity, inhibitor, radiometric | 1 µM | remaining activity | 67% |
| CS(=O)(=O)c1cc(C2(NC(=O)c3cncc4c3cnn4-c3ccc(F)cc3)CC2)ccn1 | cell-free assay, competition with immobilised ligand | 1 µM | remaining binding | 94% |
| COc1cc(Nc2cnc(C#N)c(O[C@H](C)CN(C)C)n2)ncc1-c1cnn(C)c1 | enzyme activity, inhibitor, radiometric | 10 µM | remaining activity | 75% |
| Clc1ccc(Nc2nnc(Cc3ccncc3)c3ccccc23)cc1 | cell-free assay | 0.5 µM | remaining signal | 98.7% |
| COc1cc(-c2cn(C3CCc4ccccc4N(CC(F)(F)F)C3=O)nn2)ccc1-n1ccc(C)n1 (stereo not drawn) | cell-free assay, competition with immobilised ligand | 1 µM | remaining binding | 92% |
| Nc1nc(Nc2ccc(S(N)(=O)=O)cc2)sc1C(=O)c1ccccc1[N+](=O)[O-] | enzyme activity, inhibitor | 0.1 µM | inhibition | 60 to 66% |
| CN(C)C(=O)Cn1cc(-c2nc(C3(c4ccc(-c5cnc(N)nc5)cc4)CC3)no2)cn1 | cell-free assay, competition with immobilised ligand | 1 µM | remaining binding | 86% |
| COc1cc(Cl)c(C(=O)N[C@@H](CN[C@H]2CC[C@@H](N)CC2)Cc2ccc(C#N)cc2)cc1-c1ccc(CN[C@H](C)c2ccc(C)cc2)o1 | enzyme activity, inhibitor | 1 µM | remaining activity | 97% |
| Cc1cc(C)c(-n2ccn3nc(-c4cccnc4)cc23)cc1NC(=O)c1cc(C#N)cc(S(F)(F)(F)(F)F)c1 | cell-free assay, competition with immobilised ligand | 0.1 µM | remaining binding | 45.2% |
| O=C1Nc2ccc(Cl)cc2C1=Cc1cc(Cl)c(O)c(Cl)c1 | cell-free assay | 0.5 µM | remaining signal | 71.6% |
| Oc1cccc(-c2nc(N3CCOCC3)c3oc4ncccc4c3n2)c1 | enzyme activity, inhibitor | 10 µM | remaining activity | 84% |
| COc1cc(/C=C/C(=O)CC(=O)/C=C/c2ccc(O)c(OC)c2)ccc1O | enzyme activity, inhibitor | 1 µM | activity vs control | 84% |
| CNC(=O)c1cc(Oc2ccc(NC(=O)Nc3ccc(Cl)c(C(F)(F)F)c3)cc2)ccn1 | cell-free assay | 0.5 µM | remaining signal | 82% |
| O=C(Nc1cnn(-c2csc(C(=O)NC3COC3)c2)c1)Nc1ccccc1Cl | enzyme activity, inhibitor | 5 µM | remaining activity | 122% |
| O=C(N1CCS(=O)(=O)CC1)N1C[C@H](c2ccc(OC(F)(F)F)cc2)C[C@H](c2nc(C3CC3)no2)C1 | cell-free assay, competition with immobilised ligand | 1 µM | remaining binding | 100% |
| CN1CC(Oc2cnc(C#N)cc2-c2ccn3nc(NC(=O)C4CC4)cc3c2)C1 | enzyme activity, inhibitor | 1 µM | inhibition | -1% |
| Cc1sc(C(=O)NC2COC2)cc1-n1cc(NC(=O)Nc2c(F)cccc2Cl)cn1 | enzyme activity, inhibitor | 10 µM | remaining activity | 108% |
| FC(F)(F)Oc1cccc(-c2cnc3ccc(-c4ccncc4)nn23)c1 | enzyme activity, inhibitor, radiometric | 1 µM | activity vs control | 83% |
| CO[C@@H](C)c1c(Nc2ccc([C@H](N(C)C(=O)C3CCS(=O)(=O)CC3)C(F)(F)F)cc2)cnc2cc(Cl)nn12 | cell-free assay, competition with immobilised ligand | 1 µM | remaining binding | 100% |
| CCCOc1ccc(OC)c(F)c1C(=O)c1ccc(C(=O)N[C@@H]2CNC[C@H]2NC(=O)c2ccc3[nH]ncc3c2)cc1 | enzyme activity, inhibitor | 10 µM | remaining activity | 74% |
